Source: PubChem
UBC13 inh: UBC13 polyubiquitin chain formation inhibitors, primary screen, biochemical, TR-FRET, uHTS; Ubiquitin-conjugating enzyme E2 N (Homo sapiens), P61088; inhibition, % at 20 µM; 330,000 tested, 0.47% active; AID 485273, 2010; in the data active = inhibition above about 45%, passing the limit was not always enough
Target sequence (P61088 whole entry, looked up): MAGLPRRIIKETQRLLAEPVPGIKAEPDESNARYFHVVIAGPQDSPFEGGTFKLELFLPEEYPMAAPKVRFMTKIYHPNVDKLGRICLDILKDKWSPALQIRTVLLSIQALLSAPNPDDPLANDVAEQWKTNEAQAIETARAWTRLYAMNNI
SENP7 inh: SENP7 protease inhibitors, primary screen, biochemical, luminescence, uHTS; Sentrin-specific protease 7 (Homo sapiens), Q9BQF6; recombinant SENP7, Z-RLRGG-aminoluciferin luminescence, 40 min; inhibition, % at 5 µM; 330,000 tested, 1.5% active;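 active = inhibition above about 50% at the single test dose, limit read from the data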
SENP6 inh: SENP6 protease inhibitors, primary screen, biochemical, luminescence, uHTS; inhibition, % at 10 µM; Recombinant SENP6 catalytic domain, aminoluciferin luminescence; 330,000 tested, 1.8% active; Sentrin-specific protease 6 (Homo sapiens), Q9GZR1;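 active = inhibition above about 50% at the single tested dose, limit read from the data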
Target sequence (Q9GZR1 628-1112 limits assumed): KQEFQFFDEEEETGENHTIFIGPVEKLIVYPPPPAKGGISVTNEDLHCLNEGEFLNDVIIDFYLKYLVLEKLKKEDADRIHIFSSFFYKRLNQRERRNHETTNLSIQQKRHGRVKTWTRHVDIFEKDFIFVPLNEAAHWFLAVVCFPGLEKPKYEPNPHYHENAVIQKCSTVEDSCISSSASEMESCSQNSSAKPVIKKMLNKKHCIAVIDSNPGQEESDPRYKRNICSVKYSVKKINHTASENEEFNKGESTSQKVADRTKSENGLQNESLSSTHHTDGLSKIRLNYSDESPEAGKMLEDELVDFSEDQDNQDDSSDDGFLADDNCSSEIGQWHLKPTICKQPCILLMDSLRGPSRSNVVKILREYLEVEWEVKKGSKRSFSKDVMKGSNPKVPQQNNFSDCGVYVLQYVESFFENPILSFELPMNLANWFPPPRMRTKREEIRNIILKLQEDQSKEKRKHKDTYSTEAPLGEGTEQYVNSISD
SENP8 block-1: human SENP8 protease inhibitors, primary screen, biochemical, fluorescence, Nedd8 protein substrate, uHTS; Sentrin-specific protease 8 (Homo sapiens), Q96LD8; recombinant SENP8; inhibition, % at 20 µM; 360,000 tested, 0.64% active; AID 602440, 2012; in the data active = inhibition mostly above about 40%, no sharp cut-off; inactive = mostly below about 27%
SENP8 block-2: SENP8 protease inhibitors, primary screen, biochemical, luminescence | 330,000 tested, 1.2% active | inhibition, % at 10 µM | Sentrin-specific protease 8 (Homo sapiens), Q96LD8 | AID 2540, 2010 | purified SENP8, Z-RLRGG-aminoluciferin cleavage; in the data active = inhibition above about 50%
Apaf1 inhib: inhibitors of human Apaf-1 apoptosome, primary screen, biochemical, DEVD-Rh110 fluorescence, uHTS; reconstituted apoptosome caspase-3 activity; 330,000 tested, 0.71% active; inhibition, % at 20 µM; active = inhibition of at least 40% at 20 µM
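Material: reconstituted apoptosome with Apaf-1, cytochrome c, caspase-9, procaspase-3, dATP. Technique: Rh110 fluorescence intensity. Buffer or medium: pH 7.5 Hepes buffer with CHAPS, BSA, DTT. Times: 30 min plus 50 min, RT.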
SENP8 confirm: SENP8 protease inhibitors, retest, confirmation, biochemical, luminescence, single concentration | Recombinant SENP8, Z-RLRGG-aminoluciferin luminescence, 60 min | inhibition, % at 12.5 µM | shares compounds with SENP7 inh | 6,200 tested, 40% active;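 active = mean inhibition across replicates above about 50%, limit read from the data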
SENP6 conf: SENP6 protease inhibitors, confirmation, biochemical, luminescence, single concentration; shares compounds with SENP7 inh; recombinant SENP6, Z-RLRGG-aminoluciferin luminescence; inhibition, % at 12.5 µM; 6,200 tested, 58% active
SENP7 confirm: SENP7 protease inhibitors, retest, confirmation, biochemical, luminescence, single concentration. 6,200 tested, 69% active. shares compounds with SENP7 inh. recombinant SENP7, Z-RLRGG-aminoluciferin luminescence, 40 min. AID 488917, 2010. inhibition, % at 12.5 µM
Casp3 select: caspase-3 protease inhibitors, confirmation, selectivity assay for SENP inhibitor project, biochemical, single concentration; shares compounds with SENP7 inh; purified caspase-3, Z-DEVD-aminoluciferin luminescence, 60 min; inhibition, % at 12.5 µM; 6,200 tested, 60% active; AID 488918, 2010;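 active = mean inhibition above about 50%, limit read from the data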
Luc interf: interferes with luciferase luminescence in SENP counter-screen | shares compounds with SENP7 inh | Pre-incubated SENP8/Z-RLRGG-aminoluciferin, luciferase luminescence interference | inhibition, % at 12.5 µM | 6,200 tested, 39% active;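 active = mean inhibition above about 50% when retested at one dose, limit read from the data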
Hits are given with their value; – = inactive; · = no result given. Compounds with a hit are over-represented: about 3% of the library has one in this group of screens.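 The calls were made as follows, unless noted: active = mean inhibition above about 50% in the one-dose retest (limit read from the data); inactive = the rest.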

SMILES | UBC13 inh | SENP7 inh | SENP6 inh | SENP8 block-1 | SENP8 block-2 | Apaf1 inhib | SENP8 confirm | SENP6 conf | SENP7 confirm | Casp3 select | Luc interf
C=CCNC(=O)c1ccc(NC(=O)C2=CSCCO2)cc1 | – | 77 | 73 | – | 69 | – | 74 | 72 | 93 | 90 | 73
CNc1nc2c(-c3ccc(Cl)cc3)nnn2c2ccccc12 | – | – | – | – | – | – | · | · | · | · | ·
COc1cccc(C(=O)N/N=C(\C)CC(=O)Nc2ccc(N(C)C)cc2)c1 | – | – | – | – | – | – | · | · | · | · | ·
O=C(O)c1cccc(N/N=C/c2cc(Br)cc(Br)c2O)c1 | – | – | 76.8 | – | 73.8 | – | – | 90.0 | 95.2 | – | 77.0
O=C(O)c1ccc(N=Nc2c(-c3ccccc3)[nH]oc2=O)cc1 | – | – | – | – | 59 | – | – | – | – | – | –
Cc1cc(NC(=O)c2ccoc2C)ccc1Br | – | 97 | 100 | – | 97 | – | 98 | 99 | 102 | 95 | 96
CC(=O)Nc1cccc(NC(=O)C(=O)Nc2ccc3c(c2)N(C(=O)C2CC2)CCC3)c1 | – | 50 | 59 | – | – | – | – | – | 75 | 65 | –
Cc1cc(C(=O)Nc2ccccn2)cs1 | – | 71 | 72 | – | – | – | – | – | 85 | 85 | 63
O=C(c1cnn(-c2ccccc2)c1)c1ccc2ccccc2c1O | – | 85.6 | – | – | – | – | – | – | – | – | –
O=C(O)c1ccc(-c2noc(-c3ccc(F)cc3)n2)cc1 | – | 95 | 98 | – | 94 | – | 98 | 98 | 102 | 98 | 96
Cn1cnc(CCNC(=O)C[C@H]2CC[C@@H]3[C@H](COC[C@H](O)CN3C(=O)C3CCCC3)O2)c1 | · | · | · | – | · | · | · | · | · | · | ·
Cn1c(N)c(C(=O)COC(=O)/C=C/c2ccc(Cl)c(Cl)c2)c(=O)n(C)c1=O | – | – | – | – | – | – | · | · | · | · | ·
CCOC(=O)c1sc(NC(=O)Nc2cccc(Cl)c2)cc1C | – | – | – | – | – | – | · | · | · | · | ·
COc1cccc(NC(=O)c2cnn(-c3ccccc3)c2C)c1 | – | 85 | 82 | – | 78 | – | – | 85 | 98 | 89 | 86
O=[N+]([O-])c1cccc(/C=C/c2ccc3cccc(O)c3n2)c1 | – | – | – | – | – | – | · | · | · | · | ·
O=C(O)c1ccc(-c2noc(-c3ccccc3C(F)(F)F)n2)cc1 | – | – | 82 | – | 67 | – | – | – | – | – | –
COc1cc(OC)cc(C(=O)NC2CCN(CCCOc3ccccc3)CC2)c1 | – | – | – | – | – | – | · | · | · | · | ·
CSc1ccccc1NC(=O)Nc1cccc(Cl)c1 | – | 80 | 83 | – | 67 | – | 83 | 80 | 95 | 53 | 73
O=c1c(-c2nc3ccccc3s2)cccn1Cc1ccc(Cl)c(Cl)c1 | – | – | – | – | – | – | · | · | · | · | ·
COc1ccc2nc(NC(=O)c3cccc(OCc4c(C)noc4C)c3)sc2c1 | – | – | 60 | – | – | – | – | – | 71 | – | –
COc1ccccc1CNCc1ccc2c(c1)OCO2 | · | · | · | – | · | · | · | · | · | · | ·
CC1CCCN(C(=O)CSc2nnc3ccccn23)C1 (centres undefined) | – | – | – | – | – | – | · | · | · | · | ·
C[C@H]1CC[C@]2(O[C@H](CCO)C[C@H](O)[C@H]2O)O1 | – | – | – | – | – | – | · | · | · | · | ·
COc1ccc(SC[C@H](Cc2ccccc2)N2CCN(C)CCC2=O)cc1 | – | – | – | – | – | – | · | · | · | · | ·
CN(C)N=Nc1ccc(S(=O)(=O)/N=C(\O)c2ccccc2)cc1 | – | – | – | – | – | – | · | · | · | · | ·
SMILES | UBC13 inh | SENP7 inh | SENP6 inh | SENP8 block-1 | SENP8 block-2 | Apaf1 inhib | SENP8 confirm | SENP6 conf | SENP7 confirm | Casp3 select | Luc interf
C(=C\c1ccccc1)/CN1CCN(C(c2cccc3ccccc23)c2nnnn2C2CCCC2)CC1 (centres undefined) | · | · | · | – | · | · | · | · | · | · | ·
COc1ccc(O)c(/C=N/N2CCCCC2)c1 | – | 83.4 | 80.0 | – | 77.0 | – | 77.6 | 80.5 | 96.0 | 87.7 | 69.2
Cn1nnc(-c2ccc(OCc3ccccc3F)cc2)n1 | – | 98 | 97 | – | 91 | – | – | 94 | 101 | 79 | –
O=C(Nc1ccc2c(c1)CCC2)Nc1ccccc1F | – | 99 | 96 | – | 92 | – | 69 | 95 | 102 | 92 | 76
Cc1ccccc1N(C=O)c1ccccc1C | · | · | · | – | · | · | · | · | · | · | ·
COc1cc(C(=O)Nc2ccccn2)cc(OC)c1OC | – | – | – | – | – | – | · | · | · | · | ·
Cc1cn([C@H]2C[C@H](O)[C@@H](CNCc3cccn3-c3ccncc3)O2)c(=O)[nH]c1=O | · | · | · | – | · | · | · | · | · | · | ·
N/C(=N\OC(=O)c1ccc2c(c1)OCO2)c1cccc(Br)c1 | – | 98 | 95 | – | 96 | – | 97 | 98 | 102 | 97 | 51
CCn1c(COc2ccc(C)cc2)nc2ccccc21 | – | – | – | – | – | – | · | · | · | · | ·
CC1=NN(C(N)=S)C(=O)C1N=Nc1cccc(C(=O)O)c1 (centres undefined) | – | 91 | 93 | – | 85 | – | 92 | 92 | 100 | 84 | –
COc1ccc2cc(C(=O)NCc3ccco3)c(=Nc3ccc(C(=O)O)cc3)oc2c1 | – | – | – | – | – | – | · | · | · | · | ·
COc1ccc(-c2cn(Cc3ccc4c(c3)C(=O)c3ccccc3C4=O)nn2)cc1 | – | – | – | – | – | – | · | · | · | · | ·
COc1cc(OC)c(C(=O)O/N=C(\N)c2cccc(C)c2)cc1OC | – | – | – | – | – | – | · | · | · | · | ·
O=C(O)[C@@H]1Cc2c([nH]c3ccccc23)C2CCC(=O)N21 (some centres undefined) | – | – | – | – | – | – | · | · | · | · | ·
O=C(Oc1ccc(-c2cnc3ccccc3n2)cc1)c1cccc([N+](=O)[O-])c1 | – | – | – | – | – | – | · | · | · | · | ·
COc1ccc(C(=O)COC(=O)c2ccco2)cc1 | – | 55 | 72 | – | 50 | – | 62 | 62 | 86 | 85 | 71
O=C(O)C1CCCC[C@H]1C(=O)Nc1ncc([N+](=O)[O-])s1 (some centres undefined) | – | – | – | – | – | – | · | · | · | · | ·
